Results as given in ChEMBL document CHEMBL1811920, “Chemical constituents of a marine fungus, Arthrinium sacchari” (J Nat Prod, 2011).

Assays:
HUVEC = experiment: Antiangiogenesis activity in HUVEC assessed as inhibition of VEGF-induced cell proliferation after 72 hrs by MTT assay; assay type: functional, cell-based; settings: Homo sapiens
Method in brief: (§1)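 Cells were purchased primary endothelial cells, maintained at 37 C in 5% CO2: HUVECs in EGM-2 Bulletkit medium and HUAECs in EGM-2MV Bulletkit medium. For the assay, 3 103 cells/well were seeded in culture medium for 3 h, then switched to 1% FBS EBM-2 for 21 h. VEGF (1 nM) and compounds were added for 72 h. Proliferation was read with WST-8 at 450 nm. Ki8751, a VEGFR2 kinase inhibitor, was the positive control.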

[1] = Antiangiogenesis activity in HUAEC assessed as inhibition of VEGF-induced cell proliferation after 72 hrs by MTT assay; assay type: functional; settings: Homo sapiens; method in brief: as §1

Compound | IC50 (HUVEC) | IC50 [1]
C[C@H]1C/C=C/[C@H]2[C@@H]3O[C@]3(C)[C@@H](C)[C@H]3[C@H](Cc4ccccc4)NC(=O)[C@]32OC(=O)O/C=C/[C@@](C)(O)C1=O [CYTOCHALASIN E] | 0.0114 µM | 0.011 µM
Cc1c(O)cc(O)c2c(=O)oc(CO)c(C)c12 [DECARBOXYHYDROXYCITRINONE] | 7.6 µM | 17.4 µM
C=C[C@]1(C)C=C2C(=O)C(O)=C3[C@@](C)(CO)CC[C@@H](O)[C@]3(C)[C@@]2(O)CC1 [LIBERTELLENONE C] | 29.7 µM | 68.7 µM
C=C[C@]1(C)C=C2C(=O)C3=C4[C@@](C)(CC[C@@H](O)[C@]4(C)[C@@]2(O)CC1)[C@@H](O)O3 [LIBERTELLENONE E] | 236 µM | 238 µM
C=C[C@]1(C)C=C2C(=O)C3=C4[C@@](C)(CC[C@@H](O)[C@]4(C)[C@@]2(O)CC1)CO3 [LIBERTELLENONE F] | 64.1 µM | 97.8 µM
C=C[C@@]1(C)C=C2C(=O)C(O)=C3[C@](C)(C(=O)O)CC[C@@H]4C[C@]34[C@]2(O)C(=O)C1 [MYROCIN A] | 11 µM | 9.2 µM
C=C[C@]1(C)C=C2[C@@H](O)[C@@H]3OC(=O)[C@@]4(C)CC[C@H]5C[C@]5([C@@H]34)[C@@]2(O)C(=O)C1 [MYROCIN D] | 70.8 µM | 277 µM
